Measurements taken from ChEMBL document CHEMBL2311516, “Structure-activity relationship studies of argiotoxins: selective and potent inhibitors of ionotropic glutamate receptors” (J Med Chem, 2013).

What was measured:
Rattus norvegicus [1] = species on record: Rattus norvegicus; experiment: Selectivity ratio of IC50 for rat GluN1/2A receptor to IC50 for rat GluA1 receptor flip form
Outline: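 Ratio IC50(GluN1/2A)/IC50(GluA1), each IC50 from composite dose−response data of 5 to 10 oocytes in two-electrode voltage clamp. GluA1_i driven by 300 μM glutamate; GluN1/2A driven by 100 μM glutamate plus 100 μM glycine; antagonist coapplied.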

Rattus norvegicus [2] = species on record: Rattus norvegicus; experiment: Selectivity ratio of IC50 for rat GluA1 receptor flip form to IC50 for rat GluN1/2A receptor
Outline: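 Ratio IC50(GluA1)/IC50(GluN1/2A), each IC50 from composite dose−response data of 5 to 10 oocytes in two-electrode voltage clamp. GluA1_i driven by 300 μM glutamate; GluN1/2A driven by 100 μM glutamate plus 100 μM glycine; antagonist coapplied.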

[3] = molecular target: Glutamate NMDA receptor; Grin1/Grin2a (Rattus norvegicus, UniProt P35439+Q00959); experiment: Inhibition of rat GluN1/2A receptor expressed in Xenopus laevis oocyte assessed as glutamate and glycine-induced current at holding potentials from -80 to -40 mV by two electrode voltage clamp analysis
Glutamate NMDA receptor; Grin1/Grin2a, sequence (Q00959 whole entry, other chains not shown): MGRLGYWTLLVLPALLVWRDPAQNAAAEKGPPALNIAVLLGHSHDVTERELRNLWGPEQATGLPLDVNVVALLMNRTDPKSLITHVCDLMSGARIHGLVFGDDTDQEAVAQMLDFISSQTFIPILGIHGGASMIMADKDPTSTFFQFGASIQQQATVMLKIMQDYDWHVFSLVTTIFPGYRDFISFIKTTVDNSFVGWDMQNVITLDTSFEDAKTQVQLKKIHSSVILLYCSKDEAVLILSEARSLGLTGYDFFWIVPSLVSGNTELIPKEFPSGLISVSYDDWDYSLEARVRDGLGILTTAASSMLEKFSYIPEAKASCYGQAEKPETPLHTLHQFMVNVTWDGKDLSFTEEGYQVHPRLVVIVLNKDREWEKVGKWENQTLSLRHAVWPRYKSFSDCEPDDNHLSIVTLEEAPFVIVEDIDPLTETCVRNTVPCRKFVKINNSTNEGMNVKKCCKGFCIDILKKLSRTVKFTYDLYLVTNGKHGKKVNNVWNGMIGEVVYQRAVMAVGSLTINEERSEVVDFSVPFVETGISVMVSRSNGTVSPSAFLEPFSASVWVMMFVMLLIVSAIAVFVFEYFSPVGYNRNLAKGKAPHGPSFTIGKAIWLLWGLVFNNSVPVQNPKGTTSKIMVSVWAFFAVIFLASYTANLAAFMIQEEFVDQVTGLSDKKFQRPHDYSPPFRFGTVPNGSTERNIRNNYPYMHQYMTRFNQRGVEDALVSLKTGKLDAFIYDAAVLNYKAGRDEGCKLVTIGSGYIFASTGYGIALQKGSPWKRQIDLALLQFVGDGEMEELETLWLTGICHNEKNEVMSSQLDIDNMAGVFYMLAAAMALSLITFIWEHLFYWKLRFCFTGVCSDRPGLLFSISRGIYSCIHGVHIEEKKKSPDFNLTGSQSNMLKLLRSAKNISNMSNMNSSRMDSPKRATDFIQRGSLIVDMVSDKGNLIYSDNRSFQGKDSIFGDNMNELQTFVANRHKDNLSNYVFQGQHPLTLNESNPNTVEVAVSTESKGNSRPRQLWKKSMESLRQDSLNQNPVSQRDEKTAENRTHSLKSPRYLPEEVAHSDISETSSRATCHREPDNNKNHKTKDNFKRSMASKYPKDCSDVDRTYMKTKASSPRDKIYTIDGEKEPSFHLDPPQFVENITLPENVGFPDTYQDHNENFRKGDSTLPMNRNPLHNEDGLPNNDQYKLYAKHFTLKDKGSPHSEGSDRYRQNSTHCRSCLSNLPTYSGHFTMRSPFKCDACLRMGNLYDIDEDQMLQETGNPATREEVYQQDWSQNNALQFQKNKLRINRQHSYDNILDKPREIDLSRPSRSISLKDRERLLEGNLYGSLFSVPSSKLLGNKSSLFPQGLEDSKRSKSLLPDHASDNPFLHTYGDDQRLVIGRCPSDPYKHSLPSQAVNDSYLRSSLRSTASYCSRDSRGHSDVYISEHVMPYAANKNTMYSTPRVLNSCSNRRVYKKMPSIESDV
Outline: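 Oocytes injected with 25 nL GluN1/N2A cRNA (1:1, 0.05 ng/nL), held at 17 °C in Barth's medium with gentamicin, recorded 3−6 days later by two-electrode voltage clamp in frog Ringer's. Current evoked by 100 μM L-glutamate plus 100 μM glycine, antagonist coapplied at rising levels; holding potentials −40, −60, −80 mV. IC50 from logistic fit, triplicate curves.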

Glutamate receptor 1 = Glutamate receptor 1 (Rattus norvegicus, UniProt P19490); experiment: Inhibition of rat GluA1 receptor flip form expressed in Xenopus laevis oocyte assessed as glutamate-induced current at holding potentials from -80 to -40 mV by two electrode voltage clamp analysis
Glutamate receptor 1, sequence (P19490 whole entry, the tested form may be a part): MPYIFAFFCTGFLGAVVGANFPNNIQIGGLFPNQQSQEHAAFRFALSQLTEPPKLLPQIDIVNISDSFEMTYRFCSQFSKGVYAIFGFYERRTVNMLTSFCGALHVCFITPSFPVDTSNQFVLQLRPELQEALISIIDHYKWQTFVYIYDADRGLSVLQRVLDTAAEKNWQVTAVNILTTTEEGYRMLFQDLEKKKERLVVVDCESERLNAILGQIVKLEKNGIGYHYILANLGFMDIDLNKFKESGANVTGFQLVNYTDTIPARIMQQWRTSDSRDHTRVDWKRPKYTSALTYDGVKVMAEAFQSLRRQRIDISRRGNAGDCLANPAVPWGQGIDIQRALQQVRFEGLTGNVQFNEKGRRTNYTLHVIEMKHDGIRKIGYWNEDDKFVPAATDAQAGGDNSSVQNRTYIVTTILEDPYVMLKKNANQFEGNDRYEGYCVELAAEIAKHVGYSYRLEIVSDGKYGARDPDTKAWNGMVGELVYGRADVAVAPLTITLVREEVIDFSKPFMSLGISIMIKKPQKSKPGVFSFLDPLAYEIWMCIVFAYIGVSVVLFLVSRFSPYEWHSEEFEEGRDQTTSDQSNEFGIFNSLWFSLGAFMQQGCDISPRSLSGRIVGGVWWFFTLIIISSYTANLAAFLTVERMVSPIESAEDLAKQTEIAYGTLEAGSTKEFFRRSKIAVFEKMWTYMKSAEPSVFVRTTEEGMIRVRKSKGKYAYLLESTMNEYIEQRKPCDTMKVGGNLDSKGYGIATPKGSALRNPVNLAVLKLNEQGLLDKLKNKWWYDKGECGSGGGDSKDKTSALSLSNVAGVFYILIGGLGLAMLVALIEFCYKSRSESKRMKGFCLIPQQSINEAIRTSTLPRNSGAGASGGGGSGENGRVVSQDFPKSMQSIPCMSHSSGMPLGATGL
Outline: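 Oocytes injected with 25 nL GluA1_i cRNA (1 ng/nL), kept at 17 °C in Barth's medium with gentamicin, recorded 3−6 days later under two-electrode voltage clamp in frog Ringer's superfusion. Current evoked by 300 μM L-glutamate, then increasing antagonist coapplied with agonist; holding potentials −40, −60, −80 mV. Per-oocyte logistic fit for IC50, triplicate curves.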

Row | SMILES | Ratio IC50 (Rattus norvegicus [1]) | Ratio IC50 (Rattus norvegicus [2]) | IC50 [3] [µM] | IC50 (Glutamate receptor 1) [µM]
1 | N=C(N)NCCC[C@H](N)C(=O)NCCCCCCCNCCCCCNC(=O)[C@H](CC(N)=O)NC(=O)Cc1ccc(O)cc1O | 11 | 0.09 | 0.842 | 0.078
2 | N=C(N)NCCC[C@H](N)C(=O)NCCCCCCCCCNCCCNC(=O)[C@H](CC(N)=O)NC(=O)Cc1ccc(O)cc1O | < 0.06 | < 0.06 | > 3 | 0.171
3 | N=C(N)NCCC[C@H](N)C(=O)NCCCNCCCCCCCCCNC(=O)[C@H](CC(N)=O)NC(=O)Cc1ccc(O)cc1O | – | 32 | – | –
4 | N=C(N)NCCC[C@H](N)C(=O)NCCCCNCCCCCCCCNC(=O)[C@H](CC(N)=O)NC(=O)Cc1ccc(O)cc1O | – | 10 | – | –
5 | N=C(N)NCC[C@@H](N)C(=O)NCCCCCNCCCCCCCNC(=O)[C@@H](NC(=O)Cc1ccc(O)cc1O)c1c[nH]c2ccccc12 | – | 3.4 | – | –
6 | N=C(N)NCCC[C@H](N)C(=O)NCCCNCCCNCCCCCNC(=O)[C@H](CC(N)=O)NC(=O)Cc1ccc(O)cc1O | – | 8 | 0.01 | –
7 | NC(=O)C[C@H](NC(=O)Cc1ccc(O)cc1O)C(=O)NCCCCCCCCCNCCCNC(=O)[C@@H](N)CCCN=C(N)N | – | – | 0.014 | 0.454
8 | N=C(N)NCC[C@@H](N)C(=O)NCCCCCNCCCCCCCNC(=O)[C@H](CC(=O)O)NC(=O)Cc1ccc(O)cc1O | 13 | 0.07 | 2.23 | 0.167
9 | NC(=O)C[C@H](NC(=O)Cc1ccc(O)cc1O)C(=O)NCCCCCCCCNCCCCNC(=O)[C@@H](N)CCCN=C(N)N | – | – | 0.008 | 0.083
10 | N=C(N)NCCC[C@H](N)C(=O)NCCCCCNCCCCCCCNC(=O)[C@H](CC(N)=O)NC(=O)Cc1ccc(O)cc1O | – | 7 | – | –
11 | NC(=O)C[C@H](NC(=O)Cc1ccc(O)cc1O)C(=O)NCCCCCCCNCCCCCNC(=O)[C@@H](N)CCCN=C(N)N | – | – | 0.017 | 0.118
12 | N=C(N)NCCC[C@H](N)C(=O)NCCCCCCNCCCCCCNC(=O)[C@H](CC(N)=O)NC(=O)Cc1ccc(O)cc1O | – | 2 | 0.021 | 0.046
13 | N=C(N)NCCC[C@H](N)C(=O)NCCCCCCCCNCCCCNC(=O)[C@H](CC(N)=O)NC(=O)Cc1ccc(O)cc1O | 12 | 0.08 | 0.231 | 0.019
